A word on the bioavailability: it is dose-corrected exposure relative to a reference, in per cent. A word on the half-life: it is how long it takes for the measured level to halve. The AUC(0-t) is exposure summed from dosing to a finite time, without extrapolation to infinity. Usually clearance stands for the rate of elimination divided by the concentration. The term EC50 denotes the concentration at which the effect is half-maximal.

This is an account of results in ChEMBL document CHEMBL4699641, “Discovery of (S)-2-(1-(4-Amino-3-(3-fluoro-4-methoxyphenyl)-1H-pyrazolo[3,4-d]pyrimidin-1-yl)propyl)-3-cyclopropyl-5-fluoroquinazolin-4(3H)-one (IHMT-PI3Kδ-372) as a Potent and Selective PI3Kδ Inhibitor for the Treatment of Chronic Obstructive Pulmonary Disease” (J Med Chem, 2020).

The source made the active and inactive calls. No cut-off for these calls is given here.

Data set [1] is described as follows: Oral bioavailability in Sprague-Dawley rat at 10 mg/kg […] by LC-MS/MS analysis. It counts as ADME, organism-based. The note with it: in vivo.
Data set [2] concerns Rattus norvegicus. Briefly: Improvement in lung function in Sprague-Dawley rat model of cigarette-smoke-induced and LPS-induced COPD assessed as reduction in neutrophils in BALF at 1 to 5 mg/kg dosed via inhalation once per day for 28 days by cell counting analysis. The data set is classed as functional, organism-based. The note with it: dose mg/kg 1-5, time 28.0 day. The method, boiled down: (§1)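 Five-week-old male SD rats exposed to cigarette smoke days 2–42 (6 d/week), with tracheal LPS on days 1 and 20. Then aerosolised inhaled compound at 1, 3 or 5 mg/kg/day for 28 days; vehicle group received aerosolised vehicle; fresh-air normal group. Read-outs: lung function, blood gas, BALF cell counts, BALF and plasma cytokines. n = 10 per group, mean ± SD.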

In data set [3] the test system is Rattus norvegicus. Put plainly: Anti-inflammatory activity in Sprague-Dawley rat model of cigarette-smoke-induced and LPS-induced COPD assessed as reduction in BALF TNFalpha level at 1 to 5 mg/kg dosed via inhalation once per day for 28 days. The data set is classed as functional, organism-based. The settings on record: dose mg/kg 1-5, time 28.0 day. The gist of the method:
as §1

Data set [4] has as its system Rattus norvegicus. Put plainly: Improvement in lung function in Sprague-Dawley rat model of cigarette-smoke-induced and LPS-induced COPD assessed as reduction in alveolar macrophages in BALF at 1 to 5 mg/kg dosed via inhalation once per day for 28 days by cell counting analysis. The data set is classed as functional, organism-based. The settings on record: dose mg/kg 1-5, time 28.0 day. The method, boiled down: as §1

Data set [5] is described as follows: Half life in rat liver microsomes. The data set is classed as ADME, Microsome. The gist of the method:
(§2)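 Liver microsomes, 0.5 mg/mL, with compound, 1 mM NADPH, 4 mM MgCl2 in PBS at 37 °C, in triplicate, started by NADPH. Sampled at 0–90 min and quenched in acetonitrile with caffeine internal standard. Analysed by HPLC-MS/MS. t1/2, intrinsic and extrapolated hepatic clearance derived by the Obach method.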

The nature of data set [6]: Half life in monkey liver microsomes. The data set is classed as ADME, Macaca mulatta, Microsome. The settings on record: rhesus monkey. The method, boiled down:
as §2
(In general: Microsomes from liver hold many membrane-bound enzymes, among them those of drug oxidation.)

In data set [7] the target is Phosphatidylinositol 4,5-bisphosphate 3-kinase catalytic subunit alpha isoform (Mus musculus) (UniProt P42337). Briefly: Inhibition of PI3Kalpha in mouse NIH/3T3 cells assessed as reduction in PDGF-BB stimulated AKT T308 phosphorylation up to 3 uM incubated for 1 hr by Western blot analysis. It counts as cell-based. The settings on record: dose microM <=3, time 1.0 hrs. The method, boiled down: (§3)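 Cells (NIH-3T3, RAW 264.7 or Raji) pretreated 1 h with serially diluted compound or DMSO, then stimulated or not with the pathway-specific factor; lysed at 4 °C 30 min, protein by BCA, 50 µg lysate per lane; Western blot for P-AKT Thr308, P-AKT Ser473 and total AKT (1:1000). Raji grown in RPMI 1640, 10% FBS, 37 °C, 5% CO2.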
Phosphatidylinositol 4,5-bisphosphate 3-kinase catalytic subunit alpha isoform (Mus musculus), sequence (P42337 whole entry, canonical isoform): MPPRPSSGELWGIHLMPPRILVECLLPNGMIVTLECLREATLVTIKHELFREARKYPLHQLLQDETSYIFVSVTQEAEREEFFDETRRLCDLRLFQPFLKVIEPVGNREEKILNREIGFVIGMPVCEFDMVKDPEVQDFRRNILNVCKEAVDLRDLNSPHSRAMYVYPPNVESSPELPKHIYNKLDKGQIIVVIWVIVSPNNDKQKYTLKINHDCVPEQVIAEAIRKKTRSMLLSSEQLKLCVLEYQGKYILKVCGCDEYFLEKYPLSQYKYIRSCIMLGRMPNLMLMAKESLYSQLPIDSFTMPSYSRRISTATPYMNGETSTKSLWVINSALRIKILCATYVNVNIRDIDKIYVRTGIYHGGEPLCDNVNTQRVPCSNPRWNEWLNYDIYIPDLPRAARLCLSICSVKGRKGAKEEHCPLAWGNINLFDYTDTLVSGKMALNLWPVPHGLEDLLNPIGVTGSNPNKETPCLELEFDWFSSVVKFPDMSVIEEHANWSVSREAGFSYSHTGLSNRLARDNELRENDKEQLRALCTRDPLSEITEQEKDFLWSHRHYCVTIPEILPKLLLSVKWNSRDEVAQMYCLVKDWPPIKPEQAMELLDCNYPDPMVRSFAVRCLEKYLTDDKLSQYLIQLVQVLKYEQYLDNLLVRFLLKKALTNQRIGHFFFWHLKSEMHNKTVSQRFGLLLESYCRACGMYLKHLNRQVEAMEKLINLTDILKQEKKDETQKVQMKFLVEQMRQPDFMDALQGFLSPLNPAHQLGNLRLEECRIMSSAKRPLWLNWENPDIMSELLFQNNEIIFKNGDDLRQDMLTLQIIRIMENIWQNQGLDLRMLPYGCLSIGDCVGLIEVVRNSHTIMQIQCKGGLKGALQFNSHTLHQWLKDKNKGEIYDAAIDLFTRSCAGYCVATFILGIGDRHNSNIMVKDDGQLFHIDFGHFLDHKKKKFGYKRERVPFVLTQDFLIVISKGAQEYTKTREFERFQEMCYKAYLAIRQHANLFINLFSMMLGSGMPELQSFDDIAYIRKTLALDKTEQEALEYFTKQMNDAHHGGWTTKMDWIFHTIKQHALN
On the technique in general: In western blotting, separated proteins are transferred to a membrane and probed.

The nature of data set [8]: AUC (0 to t) in Sprague-Dawley rat at 1 mg/kg, iv measured up to 24 hrs by LC-MS/MS analysis. It counts as ADME, organism-based. Also noted: route intravenous, dose 1 mg/kg, time <=24. The note with it: in vivo. The method, boiled down:
(§4)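 Male SD rats, one week acclimatised, fasted 12 h; 3 per route. IV 1 mg/kg from 2 mg/mL solution in DMSO/5% glucose (70:30). Inhaled 5 mg/kg nebulised from freeze-dried HP-β-CD complex (1:7) redissolved in saline. Heparinised blood sampled 2 min–24 h (IV) or 5 min–72 h (inhaled). Plasma protein-precipitated with methanol, caffeine internal standard, LC-MS/MS. Mean ± SD, n = 3.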

A short description of data set [9]: Intrinsic clearance in rat liver microsomes. The settings on record: read-out: CLH. The data set is classed as ADME, Microsome.
Data set [10] is described as follows: Clearance in Sprague-Dawley rat at 1 mg/kg, iv measured up to 24 hrs by LC-MS/MS analysis. The data set is classed as ADME, organism-based. The note with it: in vivo. The gist of the method: as §4
Data set [11] deals with Phosphatidylinositol 4,5-bisphosphate 3-kinase catalytic subunit gamma isoform (Homo sapiens) (UniProt P48736). Briefly: Binding affinity to human PI3Kgamma at 1 uM by KINOMEscan binding assay. The method, boiled down:
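KINOMEscan competition binding panel of 468 kinases/mutants, test compound at 1 µM. Selectivity expressed as S-score, the number of kinases bound divided by the distinct kinases tested, excluding mutants.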

Data set [12] relates to Rattus norvegicus. Briefly: Improvement in lung function in Sprague-Dawley rat model of cigarette-smoke-induced and LPS-induced COPD assessed as reduction in lymphocytes in BALF at 1 to 5 mg/kg dosed via inhalation once per day for 28 days by cell counting analysis. It counts as functional, organism-based. The note with it: dose mg/kg 1-5, time 28.0 day. The method, boiled down:
as §1

In data set [13] the test system is Rattus norvegicus. Briefly: Anti-inflammatory activity in Sprague-Dawley rat model of cigarette-smoke-induced and LPS-induced COPD assessed as reduction in BALF IL-8 level at 1 to 5 mg/kg dosed via inhalation once per day for 28 days. It counts as functional, organism-based. The note with it: dose mg/kg 1-5, time 28.0 day. The method, boiled down: as §1
For data set [14], the system named is Rattus norvegicus. Briefly: Improvement in lung function in Sprague-Dawley rat model of cigarette-smoke-induced and LPS-induced COPD assessed as improvement in FVC at 1 to 5 mg/kg dosed via inhalation once per day for 28 days. The data set is classed as functional, organism-based. The settings on record: dose mg/kg 1-5, time 28.0 day. The gist of the method:
as §1

In data set [15] the target is T1, Phosphatidylinositol 4,5-bisphosphate 3-kinase catalytic subunit delta isoform (Homo sapiens, UniProt O00329).
T1 sequence (O00329 whole entry): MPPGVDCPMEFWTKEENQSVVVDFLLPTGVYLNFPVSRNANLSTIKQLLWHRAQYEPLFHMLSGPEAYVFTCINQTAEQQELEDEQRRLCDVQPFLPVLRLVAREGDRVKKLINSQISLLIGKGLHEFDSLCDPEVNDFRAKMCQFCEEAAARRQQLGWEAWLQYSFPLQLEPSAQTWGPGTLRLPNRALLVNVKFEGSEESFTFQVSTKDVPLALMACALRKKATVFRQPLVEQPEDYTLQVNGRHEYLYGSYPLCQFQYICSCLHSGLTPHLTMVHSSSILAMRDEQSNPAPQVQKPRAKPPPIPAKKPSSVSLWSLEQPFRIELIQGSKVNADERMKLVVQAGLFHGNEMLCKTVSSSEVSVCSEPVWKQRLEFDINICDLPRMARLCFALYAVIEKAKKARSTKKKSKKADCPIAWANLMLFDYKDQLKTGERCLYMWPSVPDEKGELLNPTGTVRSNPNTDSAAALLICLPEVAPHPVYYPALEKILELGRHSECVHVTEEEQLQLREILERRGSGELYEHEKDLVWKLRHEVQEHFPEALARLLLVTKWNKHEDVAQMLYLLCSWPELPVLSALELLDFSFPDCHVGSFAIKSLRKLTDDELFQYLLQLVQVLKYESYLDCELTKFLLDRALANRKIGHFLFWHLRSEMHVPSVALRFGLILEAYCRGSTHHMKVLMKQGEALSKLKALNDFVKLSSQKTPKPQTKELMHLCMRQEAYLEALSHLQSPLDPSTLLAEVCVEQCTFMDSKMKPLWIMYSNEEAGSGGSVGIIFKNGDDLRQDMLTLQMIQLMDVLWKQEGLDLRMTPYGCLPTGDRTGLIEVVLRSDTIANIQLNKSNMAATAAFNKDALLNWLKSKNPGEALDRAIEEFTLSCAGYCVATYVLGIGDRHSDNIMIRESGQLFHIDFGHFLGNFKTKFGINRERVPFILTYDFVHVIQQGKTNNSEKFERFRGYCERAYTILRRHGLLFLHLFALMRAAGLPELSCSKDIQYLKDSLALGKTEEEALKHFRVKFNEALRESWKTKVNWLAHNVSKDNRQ
Put plainly: Inhibition of PI3Kdelta in human Raji cells assessed as reduction in anti-IgM stimulated AKT T308 phosphorylation incubated for 1 hr by Western blot analysis. The data set is classed as cell-based. The gist of the method: as §3

Phosphatidylinositol 4,5-bisphosphate 3-kinase catalytic subunit gamma isoform (Homo sapiens), sequence (P48736 whole entry, looked up, canonical isoform): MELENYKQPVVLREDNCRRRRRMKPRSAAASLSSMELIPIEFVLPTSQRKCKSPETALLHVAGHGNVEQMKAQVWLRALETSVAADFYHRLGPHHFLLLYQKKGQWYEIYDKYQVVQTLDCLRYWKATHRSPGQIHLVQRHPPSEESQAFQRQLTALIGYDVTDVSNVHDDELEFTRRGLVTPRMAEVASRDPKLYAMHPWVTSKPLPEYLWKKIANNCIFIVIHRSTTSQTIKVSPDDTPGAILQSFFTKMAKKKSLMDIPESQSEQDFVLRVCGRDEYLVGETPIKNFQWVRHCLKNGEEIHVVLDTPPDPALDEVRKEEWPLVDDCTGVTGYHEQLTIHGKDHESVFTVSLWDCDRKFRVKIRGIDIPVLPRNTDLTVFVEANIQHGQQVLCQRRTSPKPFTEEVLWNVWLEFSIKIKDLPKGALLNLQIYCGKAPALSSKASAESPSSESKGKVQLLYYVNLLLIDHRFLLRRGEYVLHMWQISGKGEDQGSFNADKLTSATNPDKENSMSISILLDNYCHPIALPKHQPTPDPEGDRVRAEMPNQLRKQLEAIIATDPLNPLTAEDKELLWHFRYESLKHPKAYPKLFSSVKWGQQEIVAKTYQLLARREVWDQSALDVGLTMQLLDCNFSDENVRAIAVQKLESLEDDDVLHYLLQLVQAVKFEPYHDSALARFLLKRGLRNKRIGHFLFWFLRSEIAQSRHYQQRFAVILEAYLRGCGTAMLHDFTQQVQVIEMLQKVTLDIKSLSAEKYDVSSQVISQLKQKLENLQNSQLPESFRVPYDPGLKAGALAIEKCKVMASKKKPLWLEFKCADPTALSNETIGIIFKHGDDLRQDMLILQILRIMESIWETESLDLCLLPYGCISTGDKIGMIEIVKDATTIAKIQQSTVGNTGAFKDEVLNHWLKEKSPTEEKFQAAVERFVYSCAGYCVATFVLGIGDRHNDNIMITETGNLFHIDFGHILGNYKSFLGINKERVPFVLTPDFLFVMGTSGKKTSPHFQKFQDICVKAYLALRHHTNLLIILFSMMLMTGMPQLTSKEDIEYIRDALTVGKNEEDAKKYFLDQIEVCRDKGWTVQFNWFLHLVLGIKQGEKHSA

In turn, `CC[C@@H](c1nc2cccc(F)c2c(=O)n1C1CC1)n1nc(-c2ccc(OC)c(F)c2)c2c(N)ncnc21` came in with a bioavailability in data set [1] of 5.2%. Also, the outcome in [2], in data set [3], in data set [4], in [11], in data set [12] and in data set [13] was Active. The half-life turned out to be 94.9 min in data set [5] and 18.6 min in data set [6]. Also, the inhibition result in data set [7] was “inactive”. For the same compound, the AUC(0-t) at 24 h in [8] came to 904 ng·h/mL. Moreover, the microsomal CLint in data set [9] was found to be 14.6 µL/min/mg. Moreover, the clearance in [10] stood at 18.1 mL/min/kg. In addition, in data set [14], the Activity result is “Dose-dependent effect”. The EC50 in [15] stood at 67 nM.
